From ChEMBL document CHEMBL5338714, “Design, synthesis and biological evaluation of biphenyl-benzamides as potent FtsZ inhibitors” (Eur J Med Chem, 2022) come the findings set out here.

The subject of series [1] is Staphylococcus aureus. In words: Antibacterial activity against Staphylococcus aureus ATCC29213 assessed as bacterial growth inhibition incubated for 18 hrs by CLSI based broth microdilution method. The format is functional. In short, it runs like this: (§1)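 CLSI broth microdilution. Log-phase bacteria in Mueller Hinton broth added to 2-fold serial dilutions spanning 128 to 0.25 or 2 to 0.004 µg/mL. Incubated aerobically for 18 h at 37 °C, then OD600 read. MIC is the lowest concentration giving ≥90% growth inhibition; three independent assays.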

Series [2] deals with Staphylococcus aureus. In words: Antibacterial activity against Staphylococcus aureus ATCC25923 assessed as bacterial growth inhibition incubated for 18 hrs by CLSI based broth microdilution method. The format is functional. In short, it runs like this: as §1
Series [3] deals with Bacillus subtilis. In words: Antibacterial activity against Bacillus subtilis ATCC9372 assessed as bacterial growth inhibition incubated for 18 hrs by CLSI based broth microdilution method. It counts as functional. In short, it runs like this: as §1
The nature of series [4]: Cytotoxicity against African green monkey Vero cells assessed as reduction in cell viability incubated for 72 hrs by alamar blue staining based assay. Particulars: chlorocebus sabaeus. The format is toxicity. The method in brief: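 Vero cells seeded at about 2 × 10^3 per well, 37 °C, 5% CO2. Compound added after 24 h and incubated 72 h. AlamarBlue (1:10 v/v) then added for 3 h in the dark, read at Ex/Em 560/590 nm. CC50 is the lowest concentration causing 50% loss of viability.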

Series [5] relates to Bacillus subtilis. In words: Antibacterial activity against Bacillus subtilis BS01 assessed as bacterial growth inhibition incubated for 18 hrs by CLSI based broth microdilution method. It counts as functional. In short, it runs like this:
as §1

Series [6] can be described thus: Selectivity index, ratio of CC50 for African green monkey Vero cells to MIC for Bacillus subtilis ATCC9372. It counts as toxicity, cell-based. To be noted: read-out: Selectivity Index. In short, it runs like this:
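CC50 in Vero cells (72 h Alamar blue) divided by broth microdilution MIC against B. subtilis ATCC9372.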

Series [7] relates to Bacillus subtilis. The experiment in a line: Antibacterial activity against Bacillus subtilis MG27 assessed as bacterial growth inhibition incubated for 18 hrs by CLSI based broth microdilution method. It counts as functional. The method in brief:
as §1

The test system of series [8] is Bacillus subtilis. In words: Antibacterial activity against Bacillus subtilis 618 assessed as bacterial growth inhibition incubated for 18 hrs by CLSI based broth microdilution method. The format is functional. In short, it runs like this:
as §1

The structures appear in SMILES notation. Converted amounts (≈) assume the structure as drawn.

For `NC(=O)c1c(F)ccc(OCc2cccc(-c3ccccc3)c2)c1F`, the MIC in the series on Staphylococcus aureus [1] amounted to 2 µg/mL (≈ 5.89 µM); in the series on Staphylococcus aureus [2], 2 µg/mL (≈ 5.89 µM); in the series on Bacillus subtilis [3], 0.5 µg/mL (≈ 1.47 µM).

`NC(=O)c1cc(C(F)(F)F)ccc1-c1cccc(COc2ccc(F)c(C(N)=O)c2F)c1`: the MIC in the series on Staphylococcus aureus [1], with Staphylococcus aureus [2] and with Bacillus subtilis [3] was greater than 128 µg/mL each time.

As to `Cc1cc(C(F)(F)F)ccc1-c1cccc(COc2ccc(F)c(C(N)=O)c2F)c1`, the CC50 at 72 h in series [4] was greater than 20 µg/mL. Besides, the MIC in the series with Staphylococcus aureus [1] was 0.25 µg/mL (≈ 0.593 µM); in the series with Bacillus subtilis [5], 0.016 µg/mL (≈ 0.038 µM); in the series on Staphylococcus aureus [2], 0.25 µg/mL (≈ 0.593 µM); with Bacillus subtilis [7], 0.063 µg/mL (≈ 0.15 µM); with Bacillus subtilis [3], 0.031 µg/mL (≈ 0.0736 µM); with Bacillus subtilis [8] it was 0.031 µg/mL (≈ 0.0736 µM). For the same compound, the selectivity ratio in series [6] was greater than 1250.

Consider `Cc1ccc(-c2cccc(COc3ccc(F)c(C(N)=O)c3F)c2)cc1`, for which the values for the minimal inhibitory concentration (MIC) with Staphylococcus aureus [1], in the series on Staphylococcus aureus [2] and in the series with Bacillus subtilis [3] were 0.5 µg/mL (≈ 1.41 µM), 0.5 µg/mL (≈ 1.41 µM) and 0.125 µg/mL (≈ 0.354 µM), respectively.

Regarding `CCCc1ccc(-c2cccc(COc3ccc(F)c(C(N)=O)c3F)c2)cc1`, the minimal inhibitory concentration (MIC) with Staphylococcus aureus [1] came out at 1 µg/mL (≈ 2.62 µM); in the series on Staphylococcus aureus [2] it was 1 µg/mL (≈ 2.62 µM); in the series on Bacillus subtilis [3], 0.125 µg/mL (≈ 0.328 µM).

On to `NC(=O)c1c(F)ccc(OCc2cccc(-c3ccc(C(F)(F)F)cc3)c2)c1F`, for which the MIC in the series on Staphylococcus aureus [1] is 2 µg/mL (≈ 4.91 µM); with Staphylococcus aureus [2] it was 1 µg/mL (≈ 2.45 µM); with Bacillus subtilis [3], 0.125 µg/mL (≈ 0.307 µM).

As to `NC(=O)c1c(F)ccc(OCc2cccc(-c3ccc(C(F)(F)F)cc3C(F)(F)F)c2)c1F`, the minimal inhibitory concentration (MIC) with Staphylococcus aureus [1] amounted to 0.5 µg/mL (≈ 1.05 µM); in the series on Staphylococcus aureus [2], 0.5 µg/mL (≈ 1.05 µM); in the series with Bacillus subtilis [3], 0.125 µg/mL (≈ 0.263 µM).

`NC(=O)c1c(F)ccc(OCc2ccccc2)c1F`: the MIC in the series on Staphylococcus aureus [1] amounted to 64 µg/mL (≈ 243 µM); in the series with Staphylococcus aureus [2], 32 µg/mL (≈ 122 µM); in the series with Bacillus subtilis [3], 16 µg/mL (≈ 60.8 µM).

As to `NC(=O)c1c(F)ccc(OCc2cccc(-c3ccc(Cl)cc3C(F)(F)F)c2)c1F`, the MIC in the series with Staphylococcus aureus [1] stood at 0.5 µg/mL (≈ 1.13 µM); in the series with Staphylococcus aureus [2], 0.5 µg/mL (≈ 1.13 µM); in the series with Bacillus subtilis [3], 0.125 µg/mL (≈ 0.283 µM).

With `NC(=O)c1c(F)ccc(OCc2cccc(-c3ccc(Cl)cc3)c2)c1F`, the MIC in the series with Staphylococcus aureus [1] is 0.25 µg/mL (≈ 0.669 µM); in the series on Staphylococcus aureus [2], 0.25 µg/mL (≈ 0.669 µM); in the series on Bacillus subtilis [3] it was 0.063 µg/mL (≈ 0.169 µM).

For the compound `CCc1ccc(-c2cccc(COc3ccc(F)c(C(N)=O)c3F)c2)cc1`, the minimum inhibitory concentration (MIC) is 0.5 µg/mL (≈ 1.36 µM) in the series with Staphylococcus aureus [1], 0.5 µg/mL (≈ 1.36 µM) with Staphylococcus aureus [2] and 0.125 µg/mL (≈ 0.34 µM) in the series on Bacillus subtilis [3].

For the compound `CC(C)c1ccc(-c2cccc(COc3ccc(F)c(C(N)=O)c3F)c2)cc1`, the MIC is greater than 128 µg/mL in the series on Staphylococcus aureus [1], greater than 128 µg/mL in the series on Staphylococcus aureus [2] and 0.5 µg/mL (≈ 1.31 µM) with Bacillus subtilis [3].

As to `Cc1cc(Cl)ccc1-c1cccc(C(CO)Oc2ccc(F)c(C(N)=O)c2F)c1` (stereo unspecified), the figures for the minimal inhibitory concentration (MIC) in the series with Staphylococcus aureus [1], in the series on Staphylococcus aureus [2] and in the series on Bacillus subtilis [3] were 1 µg/mL (≈ 2.39 µM), 1 µg/mL (≈ 2.39 µM) and 0.125 µg/mL (≈ 0.299 µM), respectively.

As for `NC(=O)c1c(F)ccc(OCc2cccc(-c3ccc(C(F)(F)F)c(F)c3)c2)c1F`, the MIC with Staphylococcus aureus [1], in the series with Staphylococcus aureus [2] and with Bacillus subtilis [3] was greater than 128 µg/mL throughout.

`NC(=O)c1c(F)ccc(OCc2nc3cc(Cl)cnc3s2)c1F`: the minimum inhibitory concentration (MIC) in the series with Staphylococcus aureus [1] amounted to 1 µg/mL (≈ 2.81 µM); in the series with Staphylococcus aureus [2] it was 1 µg/mL (≈ 2.81 µM); in the series with Bacillus subtilis [3] it was 0.5 µg/mL (≈ 1.41 µM).

As for `Cc1cccc(-c2cccc(COc3ccc(F)c(C(N)=O)c3F)c2)c1`, the figures for the minimal inhibitory concentration (MIC) with Staphylococcus aureus [1], with Staphylococcus aureus [2] and with Bacillus subtilis [3] were greater than 128 µg/mL, greater than 128 µg/mL and 32 µg/mL (≈ 90.6 µM), respectively.

Regarding `NC(=O)c1c(F)ccc(OCc2cccc(-c3ccc(F)cc3)c2)c1F`, the minimum inhibitory concentration (MIC) was found to be 2 µg/mL (≈ 5.6 µM) in the series on Staphylococcus aureus [1], 1 µg/mL (≈ 2.8 µM) in the series on Staphylococcus aureus [2] and 0.125 µg/mL (≈ 0.35 µM) in the series on Bacillus subtilis [3].
